ChEMBL document CHEMBL2401667, “Synthesis of N-substituted acyclic β-amino acids and their investigation as GABA uptake inhibitors” (Eur J Med Chem, 2013)

Tests used:
[1] = target: Sodium- and chloride-dependent GABA transporter 1 (Homo sapiens, UniProt P30531); assay: Inhibition of GABA uptake at GAT-1 (unknown origin)
[2] = target: T1, GABA transporter 2 (Mus musculus, UniProt P31651); assay: Inhibition of GABA uptake at murine BGT-1 expressed in HEK293 cells; type: cell-based
T1 sequence (P31651 whole entry): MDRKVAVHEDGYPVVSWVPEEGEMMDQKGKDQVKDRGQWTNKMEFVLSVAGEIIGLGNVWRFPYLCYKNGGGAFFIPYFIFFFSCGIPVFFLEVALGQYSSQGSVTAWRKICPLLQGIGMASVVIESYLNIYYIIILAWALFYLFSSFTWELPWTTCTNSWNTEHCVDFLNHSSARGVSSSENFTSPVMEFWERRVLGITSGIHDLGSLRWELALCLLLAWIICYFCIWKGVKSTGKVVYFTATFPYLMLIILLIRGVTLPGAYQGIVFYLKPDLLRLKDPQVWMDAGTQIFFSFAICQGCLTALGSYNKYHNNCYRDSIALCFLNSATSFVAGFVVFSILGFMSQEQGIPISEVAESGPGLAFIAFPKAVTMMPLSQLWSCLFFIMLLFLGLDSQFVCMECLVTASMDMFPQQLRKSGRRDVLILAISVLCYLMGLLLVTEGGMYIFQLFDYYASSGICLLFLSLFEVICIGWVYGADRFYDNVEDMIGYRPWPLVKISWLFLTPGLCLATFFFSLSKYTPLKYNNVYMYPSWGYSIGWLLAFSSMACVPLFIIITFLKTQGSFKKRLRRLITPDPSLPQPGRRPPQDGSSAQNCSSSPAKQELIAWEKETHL

[3] = target: Sodium- and chloride-dependent GABA transporter 1 (Mus musculus, UniProt P31648); assay: Inhibition of GABA uptake at murine GAT-1 expressed in HEK293 cells; type: cell-based
[4] = Inhibition of GABA uptake at GAT-1 in porcine frontal cortex P2B fraction; type: tissue-based, Sus scrofa
Procedure, shortened: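 Uptake assay on a P2B membrane preparation from porcine frontal cortex, which predominantly addresses the GAT1 subtype.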

[5] = Inhibition of GABA uptake at GAT-3 in porcine brain stem P2C fraction; design: species or system Sus scrofa
Procedure, shortened: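 Uptake assay on a P2C membrane preparation from porcine brainstem, which predominantly addresses the GAT3 subtype.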

[6] = target: T2, GABA transporter 3 (Mus musculus) (UniProt P31649); assay: Remaining GABA uptake at murine GAT-2 expressed in HEK293 cells at 100 uM relative to control
T2 sequence (whole entry): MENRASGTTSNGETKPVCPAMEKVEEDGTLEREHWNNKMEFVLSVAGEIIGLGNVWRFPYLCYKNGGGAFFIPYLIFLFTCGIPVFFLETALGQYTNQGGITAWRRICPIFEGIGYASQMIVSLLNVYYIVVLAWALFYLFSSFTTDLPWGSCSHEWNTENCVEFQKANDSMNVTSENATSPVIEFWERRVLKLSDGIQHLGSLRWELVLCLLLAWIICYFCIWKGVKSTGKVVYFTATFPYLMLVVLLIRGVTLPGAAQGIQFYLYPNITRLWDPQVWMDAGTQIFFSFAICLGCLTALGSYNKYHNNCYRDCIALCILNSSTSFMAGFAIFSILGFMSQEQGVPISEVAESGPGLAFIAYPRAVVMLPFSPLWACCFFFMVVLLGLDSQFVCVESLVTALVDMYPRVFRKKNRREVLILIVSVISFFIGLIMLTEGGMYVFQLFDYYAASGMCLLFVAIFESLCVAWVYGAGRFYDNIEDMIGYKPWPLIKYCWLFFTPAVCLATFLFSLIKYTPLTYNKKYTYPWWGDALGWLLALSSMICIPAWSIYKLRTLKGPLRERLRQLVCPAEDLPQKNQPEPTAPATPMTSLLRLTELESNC

[7] = target: T3, GABA transporter 2 (Mus musculus) (UniProt P31651); assay: Remaining GABA uptake at murine BGT-1 expressed in HEK293 cells at 100 uM relative to control
T3 sequence (whole entry): T1 sequence (P31651 whole entry)

[8] = target: Sodium- and chloride-dependent GABA transporter 1 (Mus musculus) (UniProt P31648); assay: Remaining GABA uptake at murine GAT-1 expressed in HEK293 cells at 100 uM relative to control
[9] = target: T4, GABA transporter 4 (Mus musculus, UniProt P31650); assay: Inhibition of GABA uptake at murine GAT-3 expressed in HEK293 cells; type: cell-based
T4 sequence (P31650 whole entry): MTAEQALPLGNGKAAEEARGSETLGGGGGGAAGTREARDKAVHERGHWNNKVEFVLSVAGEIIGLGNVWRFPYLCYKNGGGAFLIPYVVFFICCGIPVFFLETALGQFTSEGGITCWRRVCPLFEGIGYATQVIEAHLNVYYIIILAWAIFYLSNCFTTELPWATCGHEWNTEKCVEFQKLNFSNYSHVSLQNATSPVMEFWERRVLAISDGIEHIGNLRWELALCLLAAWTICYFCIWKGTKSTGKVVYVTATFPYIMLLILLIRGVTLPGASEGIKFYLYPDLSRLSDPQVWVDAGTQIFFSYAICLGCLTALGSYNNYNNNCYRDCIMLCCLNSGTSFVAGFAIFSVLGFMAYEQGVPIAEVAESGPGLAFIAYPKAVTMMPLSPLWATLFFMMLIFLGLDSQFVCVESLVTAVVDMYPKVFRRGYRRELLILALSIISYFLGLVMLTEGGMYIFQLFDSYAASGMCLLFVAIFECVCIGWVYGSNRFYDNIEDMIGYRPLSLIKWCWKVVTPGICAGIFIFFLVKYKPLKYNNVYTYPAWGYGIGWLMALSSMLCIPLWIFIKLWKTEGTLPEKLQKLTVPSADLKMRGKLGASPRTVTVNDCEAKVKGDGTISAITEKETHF

[10] = target: T5, GABA transporter 3 (Mus musculus, UniProt P31649); assay: Inhibition of GABA uptake at murine GAT-2 expressed in HEK293 cells; type: cell-based
T5 sequence (P31649 whole entry): T2 sequence (whole entry)

[11] = target: T3, GABA transporter 2 (Mus musculus); assay: Remaining GABA uptake at murine BGT-1 expressed in HEK293 cells at 1 mM relative to control

Sequence of Sodium- and chloride-dependent GABA transporter 1 (Homo sapiens, UniProt P30531) (P30531 whole entry): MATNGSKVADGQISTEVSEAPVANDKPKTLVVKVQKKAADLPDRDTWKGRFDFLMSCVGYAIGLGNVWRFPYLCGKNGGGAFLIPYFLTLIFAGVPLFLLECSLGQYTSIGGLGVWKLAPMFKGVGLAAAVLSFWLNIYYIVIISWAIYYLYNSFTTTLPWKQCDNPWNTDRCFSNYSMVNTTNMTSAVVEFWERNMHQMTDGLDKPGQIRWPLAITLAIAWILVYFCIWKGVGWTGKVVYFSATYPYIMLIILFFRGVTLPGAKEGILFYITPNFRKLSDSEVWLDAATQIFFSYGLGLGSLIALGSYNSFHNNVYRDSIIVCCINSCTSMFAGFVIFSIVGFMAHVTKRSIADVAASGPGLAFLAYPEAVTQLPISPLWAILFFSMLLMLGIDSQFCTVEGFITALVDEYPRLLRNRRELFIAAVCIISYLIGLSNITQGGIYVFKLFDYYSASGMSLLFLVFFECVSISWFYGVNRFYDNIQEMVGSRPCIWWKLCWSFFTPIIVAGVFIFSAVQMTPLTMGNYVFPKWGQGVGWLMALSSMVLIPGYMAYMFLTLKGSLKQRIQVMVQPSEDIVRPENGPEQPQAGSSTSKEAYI

Row | Compound | IC50 [3] | remaining GABA uptake [6] | remaining GABA uptake [7] | IC50 [9] | also measured
1 | O=C(O)[C@@H]1CCCN(CCOCCN2c3ccccc3CCc3ccccc32)C1 |  |  |  |  | IC50 [1]: 39.8 µM
2 | O=C(O)[C@@H]1CCCN(CCOCCN2c3ccccc3Sc3ccccc32)C1 |  |  |  |  | IC50 [1]: 0.309 µM
3 | O=C(O)[C@@H]1CCCN(CCOCCN2c3ccccc3C=Cc3ccccc32)C1 |  |  |  |  | IC50 [1]: 0.646 µM
4 | COc1ccc(C(/C=C/CN2CCC[C@H](C(=O)O)C2)(c2ccc(OC)cc2)c2ccc(OC)cc2)cc1 | 39.8 µM |  |  |  | IC50 [2]: 38 µM
5 | Cl.O=C(O)CCNCCC=C(c1ccccc1)c1ccccc1 |  |  |  |  | pIC50 [4]: 3.94; pIC50 [5]: 3.36
6 | O=C(O)CCNCCOCCN1c2ccccc2CCc2ccccc21 | 20.4 µM | 55% | 85% |  | 
7 | O=C(O)CCNCCOCCN1c2ccccc2Sc2ccccc21 | 35.5 µM | 50% | 88% |  | 
8 | COc1ccc(C(OCCNCCC(=O)O)(c2ccc(OC)cc2)c2ccc(OC)cc2)cc1 |  | 40% | 55% | 42.7 µM | remaining GABA uptake [8]: 57%
9 | COc1ccc(C(OCCN2CCC[C@H](C(=O)O)C2)(c2ccc(OC)cc2)c2ccc(OC)cc2)cc1 |  |  |  |  | IC50 [2]: 30.9 µM
10 | COc1ccc(C(/C=C/CNCCC(=O)O)(c2ccc(OC)cc2)c2ccc(OC)cc2)cc1 |  | 94% | 47% |  | remaining GABA uptake [8]: 77%
11 | O=C(O)CCNCCOCCN1c2ccccc2C=Cc2ccccc21 |  | 87% | 85% |  | remaining GABA uptake [8]: 56%
12 | CC(N)CC(=O)O (racemic) | 50.1 µM |  |  | 83.2 µM | IC50 [2]: 813 µM; IC50 [10]: 46.8 µM
13 | CC(CC(=O)O)NCCC=C(c1ccccc1)c1ccccc1 (racemic) | 4.57 µM | 82% | 86% |  | 
14 | CC(CC(=O)O)NCCOCCN1c2ccccc2CCc2ccccc21 (racemic) | 13.2 µM |  |  | 339 µM | remaining GABA uptake [11]: 69%; IC50 [10]: 214 µM
15 | CC(CC(=O)O)NCCOCCN1c2ccccc2C=Cc2ccccc21 (racemic) | 17.4 µM | 84% | 82% |  | 
16 | CC(CC(=O)O)NCCOCCN1c2ccccc2Sc2ccccc21 (racemic) | 8.71 µM |  | 74% |  | IC50 [10]: 40.7 µM
17 | COc1ccc(C(OCCNC(C)CC(=O)O)(c2ccc(OC)cc2)c2ccc(OC)cc2)cc1 (racemic) |  | 48% | 73% | 33.9 µM | remaining GABA uptake [8]: 114%
18 | COc1ccc(C(/C=C/CNC(C)CC(=O)O)(c2ccc(OC)cc2)c2ccc(OC)cc2)cc1 (racemic) |  |  | 47% | 60.3 µM | remaining GABA uptake [8]: 52%; IC50 [10]: 63.1 µM
19 | NCCC(=O)O [BETA-ALANINE] | 2820 µM |  |  | 34.7 µM | IC50 [2]: 331 µM; IC50 [10]: 21.9 µM
